# This is a sample that favours compounds with a hit; in the whole collection about 2.2% have one here.
# IEC-6 cytotox: cytotoxicity in IEC-6 intestinal epithelial cells, primary screen, cytotoxicity control for KLF5 inhibitor project, cell-based, luminescence. actives 0.78% (n = 290,000). AID 1825, 2009. IEC-6 cytotoxicity, luminescence viability. inhibition, % at 5 µM; in the data active means inhibition above about 22%;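 further: 0% = plate median of test compound wells and 100% = cytotoxic reference compound wells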
# APP 5UTR inh: inhibitors of APP translation via 5'UTR reporter, primary screen, APP 5'UTR luciferase, SH-SY5Y cells; SH-SY5Y APP 5'UTR-luciferase reporter, luminescence; inhibition, % at 2 µM; actives 0.82% (n = 190,000); AID 1285, 2008;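 active means inhibition above a set limit, derived from the sample mean plus 3 SD, cut at about 45% in these data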
# MT stabilizer: microtubule stabilizers in HeLa cells, primary screen, imaging, high-content imaging. HeLa tubulin immunostaining HCS, 24 h; share of cells brighter than vehicle mean+2SD. % tubulin-high responders, % at 10 µM. actives 0.83% (n = 200,000). AID 2205, 2009;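 active means plate Z-score above 3 for both tubulin-high and condensed-nucleus cell shares, with cell loss under 80%, at 10 µM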;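 further: anti alpha tubulin signal scored within the nucleus-defined area of each cell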
# Ba/F3 V617F tox: reduced viability of JAK2V617F-dependent Ba/F3 cells, primary screen, JAK2V617F inhibitor project, cell-based, Ba/F3 EpoR-JAK2V617F, luminescence; ATP luminescence; inhibition, % at 5.6 µM; actives 1.1% (n = 220,000); AID 1446, 2008;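 active means inhibition above the campaign mean plus 3 SD over all tested compounds, cut at about 24% in these data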;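 further: cytokine-independent growth of Ba/F3 cells driven by EpoR plus mutant JAK2; 0% = DMSO-treated cells and 100% = JAK inhibitor I control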
# BaF3 tox: parental Ba/F3 cell viability inhibition, counter-screen for JAK2V617F inhibitor project, murine pro-B, CellTiter-Glo luminescence | CellTiter-Glo ATP luminescence | inhibition, % at 5.6 µM | actives 1.1% (n = 220,000) | AID 1486, 2009;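 active means inhibition above a per-campaign cutoff, the mean inhibition of all tested compounds plus 3 SD, cut at about 27% in these data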;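 further: 0% = DMSO wells and 100% = JAK Inhibitor I control wells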
# b-catenin transl: modulators of beta-catenin nuclear translocation, primary screen, imaging, HeLa cells, immunofluorescence, high-content | nuclear translocation activity, % at 5 µM | actives 0.3% (n = 190,000) | AID 1665, 2009;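 active means nuclear translocation activity above 50% at 5 µM, with a well cell count of 50 or more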;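 further: per-cell ratio of nuclear to cytoplasmic median beta-catenin stain intensity; plate controls were DMSO negative control for no effect and GSK-3 inhibitor IX positive control for full effect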
#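 Technique: fluorescence imaging of beta-catenin antibody stain plus DAPI / Material: human HeLa cell line / Incubation: compound treatment 24 h, 37°C, 5% CO2 / Read-out basis: % activation of per-cell nuclear versus cytoplasmic median beta-catenin signal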
# BaF3 tox 2: parental Ba/F3 cell viability inhibition, counter-screen for JAK2V617F inhibitor project, murine pro-B, CellTiter-Glo luminescence | actives 31% (n = 580) | cells kept alive by added IL-3 | shares compounds with Ba/F3 V617F tox | inhibition, % at 5.6 µM;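 active means cell growth inhibition above the hit limit set in the earlier mutant JAK2 cell screen, cut at about 27% in these data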;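 further: plate controls were DMSO-treated cells for no effect and JAK Inhibitor I control wells for full effect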
# JAK2V617F conf: viability loss in Ba/F3 EpoR-JAK2V617F cells, confirmation, JAK2V617F inhibitor project, cell-based, luminescence, triplicate | shares compounds with Ba/F3 V617F tox | CellTiter-Glo luminescence | inhibition, % at 5.6 µM | actives 66% (n = 580) | AID 1521, 2009;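 active means mean inhibition above the hit cutoff derived in the earlier primary screen, cut at about 25% in these data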;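 further: 0% = DMSO-treated cells and 100% = JAK inhibitor I control wells; higher means lower luminescence from reduced cell ATP and viability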
# An asterisk follows results filed as active; nt = no result shown.
SMILES,IEC-6 cytotox,APP 5UTR inh,MT stabilizer,Ba/F3 V617F tox,BaF3 tox,b-catenin transl,BaF3 tox 2,JAK2V617F conf
CCc1ccc(Nc2ccc(S(=O)(=O)N3CCOCC3)cc2[N+](=O)[O-])cc1,-6,0,6,82*,12,-2,3,17
CCOc1ccc(N(CC(=O)Nc2ccc(C)cc2)S(=O)(=O)c2c(C)noc2C)cc1,-1,-20,3,-2,-1,0,nt,nt
Cc1ccc2c(CC(=O)NCc3ccco3)coc2c1C,15,14,41*,35*,14,114*,25,21
O=C(O)CC(NC(=O)Nc1ccccc1)c1ccc(OC2CCCC2)cc1 (stereo not given),3,2,3,33*,4,0,-4,-6
COc1cccc(-n2nnnc2S(C)(=O)=O)c1,39*,4,1,52*,2,nt,32*,95*
Cc1nn(CC(=O)N2CCCCCC2)c(=O)c2cc3occc3n12,-1,nt,nt,nt,nt,nt,nt,nt
Cc1nc(NCc2ccco2)c2c(C)c(C)sc2n1,18,4,2,27*,4,8,34*,84*
CC(C)(C)n1cnc2cc(NCc3cccs3)ccc21,5,-28,3,6,4,1,nt,nt
COc1ccc(C)cc1NC(=O)Cn1c(=O)oc2ccccc21,1,nt,nt,nt,nt,nt,nt,nt
COc1ccc2nc(NC(=O)CN3CCN(C)CC3)sc2c1,-2,-1,2,-2,3,-3,nt,nt
O=C(O)CSc1ncnc2sc3c(c12)CCC3,3,-10,2,1,5,0,nt,nt
COc1ccc(/C=C/CN2CCN(Cc3ccc(F)cc3)C(CCO)C2)cc1 (stereo not given),3,14,2,0,5,0,nt,nt
NC1=NC2(CCCCC2)N(c2ccc(F)cc2)C(N)=N1,-5,4,4,24*,11,-1,-4,33*
O=C(c1ccc(N2CCCS2(=O)=O)cc1)N1CCN(c2ccccc2)CC1,-10,nt,nt,nt,nt,nt,nt,nt
Cc1ccccc1-c1nn(-c2ccc(F)cc2F)cc1CNCCCN(C)C,4,-3,3,26*,10,-2,3,21
COc1ccc(C(=O)N/C(=C\c2ccco2)C(=O)NCCN2CCOCC2)cc1,2,nt,nt,nt,nt,nt,nt,nt
O=c1c2ccccc2nc2n1C(CSc1ccccc1)CS2 (stereo not given),4,-17,4,-1,1,-5,nt,nt
CCCC1O[C@@H]2CC3C4CCC5=CC(=O)C=C[C@]5(C)C4C(OC(C)=O)C[C@]3(C)[C@]2(C(=O)COC(C)=O)O1 (stereo not given in full),-11,-10,3,25*,3,-5,-1,28*
Cc1c(C(=O)OCC(C)C)[nH]c2c1C(=O)CC(c1cccs1)C2 (stereo not given),11,59*,13*,24*,8,295*,59*,88*
COc1ccc(OC)c(NC(=O)CCCSc2ccccc2)c1,-8,nt,nt,nt,nt,nt,nt,nt
COc1ccccc1S(=O)(=O)n1cc(Cc2ccccc2)c(N)n1,0,0,6,100*,1,-6,-7,-5
NC(=O)C1CCCN1S(=O)(=O)c1ccc2ccccc2c1 (stereo not given),-6,nt,nt,nt,nt,nt,nt,nt
CC(Oc1ccccc1)C(=O)N=C1SC2CS(=O)(=O)CC2N1c1ccccc1 (stereo not given),4,nt,nt,nt,nt,nt,nt,nt
COc1ccc(NS(=O)(=O)c2ccc3c(c2)N(C(C)=O)CCO3)c(OC)c1,0,nt,nt,nt,nt,nt,nt,nt
CCN1CCN(C(=O)c2ccc3c(c2)c(C)c(C)n3Cc2ccccc2)CC1,0,-6,nt,-2,3,1,nt,nt
SMILES,IEC-6 cytotox,APP 5UTR inh,MT stabilizer,Ba/F3 V617F tox,BaF3 tox,b-catenin transl,BaF3 tox 2,JAK2V617F conf
CCOC(=O)C1(Cc2ccccc2C(F)(F)F)CCN(C2CCN(C(C)C)CC2)CC1,17,9,2,73*,16,-1,14,42*
O=[N+]([O-])c1cc(S(=O)(=O)NCCN2CCOCC2)ccc1Sc1nnnn1-c1ccccc1,2,4,4,46*,19,1,27*,96*
CN(Cc1ccccc1)C(=O)COC(=O)c1ccc(Cl)c(N)c1,-6,-10,7,94*,11,-2,-5,-7
CCCOc1ccc(C(=O)C(CN2CCCC2)c2ccccc2)cc1 (stereo not given),6,92*,19,65*,6,14,52*,99*
CC1(C)OC2CC3C4CC(F)C5=CC(=O)C=CC5(C)C4(F)C(O)CC3(C)C2(C(=O)CO)O1 (stereo not given),3,nt,nt,nt,nt,nt,nt,nt
CN(C)Cc1cccc([N+](=O)[O-])c1O,-3,nt,nt,-1,1,0,nt,nt
CC1(C)CC(=O)c2sc(NS(=O)(=O)c3ccc(F)cc3)nc2C1,6,-4,2,3,2,2,nt,nt
CN(Cc1nccn1C)C(=O)C1CCC(=O)N(Cc2cccc(C(F)(F)F)c2)C1 (stereo not given),-11,nt,nt,nt,nt,nt,nt,nt
COc1ccc(/C=N/NC(=O)c2c(C)nc3ccc(Br)cn23)cc1OC,4,nt,nt,-2,-1,-1,nt,nt
C#CC[N+](C)(C)CC#Cc1ccc(Cl)cc1,4,7,11,32*,18,10,28*,83*
CNC(=S)c1cc(C(C)(C)C)c(O)c(C(C)(C)C)c1,-2,nt,nt,-3,1,0,nt,nt
Nc1nc(N)c2nc(-c3ccccc3)c(N)nc2n1,2,-8,2,30*,11,-5,19,73*
C=CCN1C(=O)C(C)(C)N(C(C)=O)c2ccccc21,0,-17,3,0,3,-2,nt,nt
C#CCSc1nsc(SCC#C)c1C#N,-1,7,5,45*,6,-2,-4,72*
COc1ccc(Cn2c(=S)[nH]c3ccccc3c2=O)cc1,4,nt,nt,nt,nt,nt,nt,nt
O=C(Nc1cccn(Cc2c(Cl)cccc2Cl)c1=O)C1CC1,-5,-10,4,3,7,1,nt,nt
O=c1[nH]c2ccccc2n1C1=CCCC1,2,-12,2,3,2,2,nt,nt
